The target in series [1] is T1, Amine oxidase [flavin-containing] A (Homo sapiens, UniProt P21397).
T1 sequence (P21397 whole entry): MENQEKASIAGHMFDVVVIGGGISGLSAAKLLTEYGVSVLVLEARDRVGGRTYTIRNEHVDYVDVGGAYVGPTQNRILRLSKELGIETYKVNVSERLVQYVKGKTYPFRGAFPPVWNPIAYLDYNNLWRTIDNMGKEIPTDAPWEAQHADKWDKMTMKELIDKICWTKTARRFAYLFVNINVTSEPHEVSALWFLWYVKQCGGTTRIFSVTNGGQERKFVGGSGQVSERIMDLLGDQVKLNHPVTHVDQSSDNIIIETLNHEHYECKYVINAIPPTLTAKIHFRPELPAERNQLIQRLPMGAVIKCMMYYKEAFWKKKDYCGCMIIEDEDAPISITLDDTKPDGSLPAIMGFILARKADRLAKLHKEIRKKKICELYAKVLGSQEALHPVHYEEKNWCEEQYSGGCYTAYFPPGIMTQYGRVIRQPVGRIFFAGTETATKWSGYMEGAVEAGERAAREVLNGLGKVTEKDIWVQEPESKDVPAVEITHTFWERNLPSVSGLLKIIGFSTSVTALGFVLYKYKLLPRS
The series is described as follows: Inhibition of human recombinant MAOA.

Series [2] in a line: AUC (0 to 24 hrs) in Sprague-Dawley rat plasma at 200 mg/kg/day, po after 14 days. It is filed as ADME, organism-based. Details: dose 200 mg/kg/day, time < 24 hr, route oral. The procedure, abridged: (§1)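 Female Sprague-Dawley rats received vehicle or drug by oral gavage daily for 14 days, at doses of 40-1000 (mg/kg)/day across the studies. End points were moribundity or lethality, hematology (RBC, hemoglobin, hematocrit, reticulocytes), bone marrow M:E ratio and plasma AUC(0-24).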

The test system of series [3] is Staphylococcus aureus. The series is described as follows: Antibacterial activity against levofloxacin-oxacillin-resistant Staphylococcus aureus UC76 SA1 by micro-broth technology. In kind it is functional. The essentials: (§2)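 Drug-resistant panel strains (levofloxacin/oxacillin-resistant S. aureus, levofloxacin/penicillin-resistant S. pneumoniae, vancomycin-resistant E. faecalis and E. faecium). Broth microdilution MIC in µg/mL; value reported as MIC90 across the strains of each resistant group.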

Series [4] has as its system Rattus norvegicus. The series is described as follows: Effect on hematology in Sprague-Dawley rat assessed as decrease in red blood cells at 200 mg/kg/day, po after 14 days. Details: route oral; scale not given: the % may be the effect or the level left. The following applies: in vivo, 336 h. It is filed as ADME, organism-based. The procedure, abridged: as §1
Series [5] has as its system Rattus norvegicus. The series is described as follows: Effect on hematology in Sprague-Dawley rat assessed as increase in hematocrit at 200 mg/kg/day, po after 14 days. The following applies: in vivo, 336 h. It is filed as ADME, organism-based. Also noted: route oral.
Series [6] has as its system Streptococcus pneumoniae. The series is described as follows: Antibacterial activity against levofloxacin-penicillin-resistant Streptococcus pneumoniae SV1 SP3 by microbroth technology. In kind it is functional. The procedure, abridged: as §2
In general terms: Dilution methods test growth across graded concentrations, often in twofold steps.

The test system of series [7] is Rattus norvegicus. In words: Toxicity in Sprague-Dawley rat at 1000 mg/kg/day, po after 14 days. It is filed as organism-based. Details: route oral. The note with it: in vivo, 336 h. The procedure, abridged: as §1
Series [8] has as its system Rattus norvegicus. In words: Effect on hematology in Sprague-Dawley rat assessed as decrease in reticulocytes at 200 mg/kg/day after 14 days. It is filed as ADME, organism-based. Also noted: scale not given: the % may be the effect or the level left. The note with it: in vivo, 336 h. The essentials:
as §1

For series [9], the system named is Enterococcus. In words: Bacteriostatic activity against Enterococcus after 48 hrs by time kill study. It is filed as functional, organism-based.
Series [10] relates to Enterococcus faecium. In words: Antibacterial activity against vancomycin-resistant Enterococcus faecium by micro-broth technology. In kind it is functional. The procedure, abridged:
as §2

For series [11], the system named is Escherichia coli. In words: Inhibition of protein synthesis in Escherichia coli by cell-free transcription-translation assay. It is filed as functional. The essentials:
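E. coli cell-free coupled transcription/translation run in microtiter format with a luciferase reporter; luminescence was the read-out for protein synthesis.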

Series [12] has as its system Staphylococcus. The series is described as follows: Bacteriostatic activity against Staphylococcus after 48 hrs by time kill study. It is filed as functional, organism-based.
The test system of series [13] is Rattus norvegicus. In words: Effect on hematology in Sprague-Dawley rat assessed as decrease in hemoglobin at 200 mg/kg/day, po after 14 days. It is filed as ADME, organism-based. Details: route oral; scale not given: the % may be the effect or the level left. The following applies: in vivo, 336 h. The procedure, abridged: as §1
Series [14] relates to Staphylococcus aureus. The series is described as follows: Antibacterial activity against Staphylococcus aureus UC76 in po dosed CD1 mouse systemic infection model assessed as mortality after 7 days. In kind it is functional.
Series [15] is described as follows: AUC (0 to 24 hrs) in Sprague-Dawley rat plasma at 40 mg/kg/day after 14 days. It is filed as ADME, organism-based. Also noted: dose 40 mg/kg/day, time < 24 hr. The procedure, abridged: as §1
For series [16], the system named is Enterococcus faecalis. In words: Antibacterial activity against vancomycin-resistant Enterococcus faecalis MGH2 EF1 by microbroth technology. In kind it is functional. The essentials:
as §2

Series [17] relates to Streptococcus pneumoniae. The series is described as follows: Bactericidal activity against Streptococcus pneumoniae after 48 hrs by time kill study. It is filed as functional, organism-based. The procedure, abridged: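 Time-kill study: bacteria exposed continuously to drug at 2-16× the MIC and sampled over 48 h to assess eradication.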
For series [18], the system named is Staphylococcus aureus. The series is described as follows: Antibacterial activity against methicillin-resistant Staphylococcus aureus SA1417 in po dosed CD1 mouse systemic infection model assessed as mortality after 7 days. In kind it is functional.
For series [19], the system named is Streptococcus pyogenes. In words: Antibacterial activity against Streptococcus pyogenes C203 by micro-broth technology. It is filed as functional.
Series [20] deals with Staphylococcus aureus. The series is described as follows: Antibacterial activity against […] in po dosed CD1 mouse systemic infection model assessed as mortality after 7 days. In kind it is functional.

Values after ≈ are worked out from the molar mass of the structure shown. Active and inactive are the calls of the source.

The term IC50 denotes the point on the concentration scale where inhibition reaches its midpoint. By AUC is commonly meant the area under the concentration-time curve, a measure of exposure. Broadly, the MIC90 is an inhibitory concentration at the 90% level, which refers to growth in some studies and to a panel of isolates in others. The term MIC denotes the smallest concentration in the dilution series that meets the test's criterion for growth inhibition. As to `CC(=O)NC[C@H]1CN(c2ccc(N3CCOCC3)c(F)c2)C(=O)O1` [LINEZOLID], the IC50 amounted to 53 µM in series [1] and 3.6 µM in series [11]. Also, the results for the AUC at 24 h in series [2] and in [15] were 666 µg·h/mL and 105 µg·h/mL, respectively. Also, the MIC90 is 4 µg/mL (≈ 11.9 µM) in series [3], 1 µg/mL (≈ 2.96 µM) in series [6], 4 µg/mL (≈ 11.9 µM) in [10] and 2 µg/mL (≈ 5.93 µM) in series [16]. The Activity in [4] was 9%; in series [5], -9%; in [7] it was “Toxic”; in [8], 97%; in series [13], 9%. Moreover, the result in series [9], in series [12] and in series [17] was Active. For the same compound, the results for the PD50 in series [14], in [18] and in series [20] were 3.1 mg/kg, 6.25 mg/kg and 5 mg/kg, respectively. The same compound gave an MIC in series [19] of 4 µg/mL (≈ 11.9 µM).

For the origin of these results see ChEMBL document CHEMBL1138317, “Antibacterial oxazolidinones possessing a novel C-5 side chain. (5R)-trans-3-[3-Fluoro-4- (1-oxotetrahydrothiopyran-4-yl)phenyl]-2- oxooxazolidine-5-carboxylic acid amide (PF-00422602), a new lead compound” (J Med Chem, 2007).
